Data on twelve compounds can be found in ChEMBL document CHEMBL1134286, “Novel erythromycin derivatives with aryl groups tethered to the C-6 position are potent protein synthesis inhibitors and active against multidrug-resistant respiratory pathogens” (J Med Chem, 2001).

Values after ≈ are worked out from the molar mass of the structure shown.

Common to all, as to assay type: functional
Assay [1] has as its system Staphylococcus aureus. In words: Minimum inhibitory concentration against Staphylococcus aureus A 5177 MLSB-i. In short, it runs like this: (§1)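 MICs were determined by agar dilution following National Committee for Clinical Laboratory Standards recommendations. Values are in µg/mL.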
Assay [2] relates to Staphylococcus aureus. Put plainly: Minimum inhibitory concentration against Staphylococcus aureus A 5278 MLSB-c. The gist of the method: as §1
A short description of assay [3]: Minimum inhibitory concentration against Streptococcus pyogenes PIU2548 efflux. The gist of the method: as §1
Assay [4] concerns Streptococcus pneumoniae. In words: Minimum inhibitory concentration against Streptococcus pneumoniae 5649 efflux. The gist of the method: as §1
Assay [5] in a line: Minimum inhibitory concentration against Streptococcus pneumoniae 5737 MLSB. In short, it runs like this: as §1
Assay [6] relates to Streptococcus pneumoniae. In words: Minimum inhibitory concentration against Streptococcus pneumoniae ATCC 6303 Ery-S. The gist of the method:
as §1

A short description of assay [7]: Minimum inhibitory concentration against Streptococcus pyogenes 930MLSB. The gist of the method: as §1
Assay [8] deals with Staphylococcus aureus. In words: Minimum inhibitory concentration against Staphylococcus aureus ATCC 6538PEry-S. The note with it: ATCC 6538P. In short, it runs like this:
as §1

Assay [9] can be described thus: Minimum inhibitory concentration against Streptococcus pyogenes EES 61 Ery-S. The gist of the method:
as §1

A short description of assay [10]: Minimum inhibitory concentration against Haemophilus influenzae DILL Amp-R. The gist of the method:
as §1

Turning to `CC[C@H]1OC(=O)[C@H](C)C(=O)[C@H](C)[C@@H](O[C@@H]2O[C@H](C)C[C@H](N(C)C)[C@H]2O)[C@](C)(OC/C=C/c2ccc3ncccc3c2)C[C@@H](C)C(=O)[C@H](C)[C@H]2NC(=O)O[C@@]21C`, the MIC with Staphylococcus aureus [1] is 0.05 µg/mL (≈ 0.0653 µM); against Staphylococcus aureus [2] it was above 100 µg/mL; in assay [3] it was 0.25 µg/mL (≈ 0.326 µM); in the assay with Streptococcus pneumoniae [4] it was 0.25 µg/mL (≈ 0.326 µM); in [5], 1 µg/mL (≈ 1.31 µM); with Streptococcus pneumoniae [6], 0.004 µg/mL (≈ 0.00522 µM). For the same compound, the MIC in [7] was found to be 1 µg/mL (≈ 1.31 µM); against Staphylococcus aureus [8], 0.05 µg/mL (≈ 0.0653 µM); in assay [9], 0.004 µg/mL (≈ 0.00522 µM); in [10] it was 1 µg/mL (≈ 1.31 µM).

With `CC[C@H]1OC(=O)[C@H](C)C(=O)[C@H](C)[C@@H](O[C@@H]2O[C@H](C)C[C@H](N(C)C)[C@H]2O)[C@](C)(OC/C=C/c2ccc(Cl)cc2)C[C@@H](C)C(=O)[C@H](C)[C@@H](O)[C@]1(C)O`, the MIC with Staphylococcus aureus [1] is 1.56 µg/mL (≈ 2.15 µM); against Staphylococcus aureus [2] it was above 100 µg/mL; in assay [3], 2 µg/mL (≈ 2.76 µM); with Streptococcus pneumoniae [4], 2 µg/mL (≈ 2.76 µM); in assay [5] it was 32 µg/mL (≈ 44.2 µM); with Streptococcus pneumoniae [6] it was 1 µg/mL (≈ 1.38 µM). Also, the MIC was determined as 32 µg/mL (≈ 44.2 µM) in assay [7], 1.56 µg/mL (≈ 2.15 µM) against Staphylococcus aureus [8], 0.5 µg/mL (≈ 0.69 µM) in [9] and 64 µg/mL (≈ 88.4 µM) in [10].

For the compound `CC[C@H]1OC(=O)[C@H](C)C(=O)[C@H](C)[C@@H](O[C@@H]2O[C@H](C)C[C@H](N(C)C)[C@H]2O)[C@](C)(OC/C=C/c2ccnc3ccccc23)C[C@@H](C)C(=O)[C@H](C)[C@H]2NC(=O)O[C@@]21C`, the MIC is 0.2 µg/mL (≈ 0.261 µM) with Staphylococcus aureus [1]; above 100 µg/mL against Staphylococcus aureus [2]; 2 µg/mL (≈ 2.61 µM) in assay [3]; 1 µg/mL (≈ 1.31 µM) against Streptococcus pneumoniae [4]; 128 µg/mL (≈ 167 µM) in assay [5]; 0.03 µg/mL (≈ 0.0392 µM) against Streptococcus pneumoniae [6]. Moreover, the MIC in [7] is 64 µg/mL (≈ 83.6 µM); with Staphylococcus aureus [8], 0.2 µg/mL (≈ 0.261 µM); in assay [9], 0.03 µg/mL (≈ 0.0392 µM); in assay [10] it was 4 µg/mL (≈ 5.22 µM).

As to `CC[C@H]1OC(=O)[C@H](C)C(=O)[C@H](C)[C@@H](O[C@@H]2O[C@H](C)C[C@H](N(C)C)[C@H]2O)[C@](C)(OCCNCc2ccncc2)C[C@@H](C)C(=O)[C@H](C)[C@@H](O)[C@]1(C)O`, the MIC in the assay with Staphylococcus aureus [1] was 3.1 µg/mL (≈ 4.38 µM); in the assay with Staphylococcus aureus [2], above 100 µg/mL; in [3], 1.56 µg/mL (≈ 2.2 µM); against Streptococcus pneumoniae [4], 2 µg/mL (≈ 2.83 µM); in assay [5], above 128 µg/mL; in the assay on Streptococcus pneumoniae [6], 0.25 µg/mL (≈ 0.353 µM). For the same compound, the MIC in assay [7] is above 100 µg/mL; in the assay with Staphylococcus aureus [8], 6.2 µg/mL (≈ 8.76 µM); in assay [9], 0.39 µg/mL (≈ 0.551 µM); in assay [10] it was 32 µg/mL (≈ 45.2 µM).

In the case of `CC[C@H]1OC(=O)[C@H](C)C(=O)[C@H](C)[C@@H](O[C@@H]2O[C@H](C)C[C@H](N(C)C)[C@H]2O)[C@](C)(OC/C=C/c2ccc3ccccc3n2)C[C@@H](C)C(=O)[C@H](C)[C@H]2NC(=O)O[C@@]21C`, the MIC against Staphylococcus aureus [1] is 0.39 µg/mL (≈ 0.509 µM); in the assay with Staphylococcus aureus [2], above 100 µg/mL; in assay [3], 1 µg/mL (≈ 1.31 µM); against Streptococcus pneumoniae [4], 1 µg/mL (≈ 1.31 µM); in assay [5], 64 µg/mL (≈ 83.6 µM); against Streptococcus pneumoniae [6], 0.125 µg/mL (≈ 0.163 µM). Moreover, the MIC in [7] is 16 µg/mL (≈ 20.9 µM); against Staphylococcus aureus [8] it was 0.39 µg/mL (≈ 0.509 µM); in assay [9], 0.125 µg/mL (≈ 0.163 µM); in assay [10], 8 µg/mL (≈ 10.4 µM).

With `CC[C@H]1OC(=O)[C@H](C)C(=O)[C@H](C)[C@@H](O[C@@H]2O[C@H](C)C[C@H](N(C)C)[C@H]2O)[C@](C)(OCCNCc2cnc3ccccc3c2)C[C@@H](C)C(=O)[C@H](C)[C@H]2NC(=O)O[C@@]21C`, the MIC is 0.1 µg/mL (≈ 0.128 µM) against Staphylococcus aureus [1]; above 100 µg/mL with Staphylococcus aureus [2]; 2 µg/mL (≈ 2.55 µM) in assay [3]; 2 µg/mL (≈ 2.55 µM) against Streptococcus pneumoniae [4]; 4 µg/mL (≈ 5.11 µM) in [5]; 0.03 µg/mL (≈ 0.0383 µM) against Streptococcus pneumoniae [6]. Also, the MIC was 16 µg/mL (≈ 20.4 µM) in assay [7], 0.1 µg/mL (≈ 0.128 µM) against Staphylococcus aureus [8], 0.03 µg/mL (≈ 0.0383 µM) in [9] and 2 µg/mL (≈ 2.55 µM) in assay [10].

For `CC[C@H]1OC(=O)[C@H](C)C(=O)[C@H](C)[C@@H](O[C@@H]2O[C@H](C)C[C@H](N(C)C)[C@H]2O)[C@](C)(OC/C=C/c2cccc3ccccc23)C[C@@H](C)C(=O)[C@H](C)[C@H]2NC(=O)O[C@@]21C`, the MIC was 0.1 µg/mL (≈ 0.131 µM) in the assay with Staphylococcus aureus [1]; 50 µg/mL (≈ 65.4 µM) in the assay on Staphylococcus aureus [2]; 0.25 µg/mL (≈ 0.327 µM) in [3]; 0.25 µg/mL (≈ 0.327 µM) against Streptococcus pneumoniae [4]; 8 µg/mL (≈ 10.5 µM) in [5]; 0.015 µg/mL (≈ 0.0196 µM) in the assay with Streptococcus pneumoniae [6]. Also, the MIC in assay [7] worked out at 16 µg/mL (≈ 20.9 µM); against Staphylococcus aureus [8] it was 0.1 µg/mL (≈ 0.131 µM); in [9], 0.015 µg/mL (≈ 0.0196 µM); in [10], 4 µg/mL (≈ 5.23 µM).

Turning to `CC[C@H]1OC(=O)[C@H](C)C(=O)[C@H](C)[C@@H](O[C@@H]2O[C@H](C)C[C@H](N(C)C)[C@H]2O)[C@](C)(OCCNCc2ccnc3ccccc23)C[C@@H](C)C(=O)[C@H](C)[C@@H](O)[C@]1(C)O`, the MIC is 3.1 µg/mL (≈ 4.09 µM) against Staphylococcus aureus [1]; above 100 µg/mL with Staphylococcus aureus [2]; 4 µg/mL (≈ 5.28 µM) in assay [3]; 0.5 µg/mL (≈ 0.66 µM) in the assay with Streptococcus pneumoniae [4]; above 128 µg/mL in assay [5]; 0.25 µg/mL (≈ 0.33 µM) in the assay on Streptococcus pneumoniae [6]. Moreover, the MIC was above 128 µg/mL in assay [7], 3.1 µg/mL (≈ 4.09 µM) in the assay with Staphylococcus aureus [8], 0.25 µg/mL (≈ 0.33 µM) in assay [9] and 32 µg/mL (≈ 42.2 µM) in assay [10].

In the case of `CC[C@H]1OC(=O)[C@H](C)C(=O)[C@H](C)[C@@H](O[C@@H]2O[C@H](C)C[C@H](N(C)C)[C@H]2O)[C@](C)(OC/C=C/c2cnc3ccccc3c2)C[C@@H](C)C(=O)[C@H](C)[C@H]2N(OC)C(=O)O[C@]12C`, the MIC is 0.1 µg/mL (≈ 0.126 µM) in the assay on Staphylococcus aureus [1]; above 100 µg/mL with Staphylococcus aureus [2]; 0.5 µg/mL (≈ 0.628 µM) in assay [3]; 0.5 µg/mL (≈ 0.628 µM) against Streptococcus pneumoniae [4]; 64 µg/mL (≈ 80.4 µM) in assay [5]; 0.06 µg/mL (≈ 0.0754 µM) with Streptococcus pneumoniae [6]. Moreover, the MIC in [7] turned out to be 64 µg/mL (≈ 80.4 µM); in the assay with Staphylococcus aureus [8], 0.1 µg/mL (≈ 0.126 µM); in assay [9] it was 0.03 µg/mL (≈ 0.0377 µM); in assay [10], 8 µg/mL (≈ 10.1 µM).

Consider `C=CCO[C@]1(C)C[C@@H](C)C(=O)[C@H](C)[C@H]2N(C)C(=O)O[C@]2(C)[C@@H](CC)OC(=O)[C@H](C)C(=O)[C@H](C)[C@H]1O[C@@H]1O[C@H](C)C[C@H](N(C)C)[C@H]1O`, for which the MIC is 6.2 µg/mL (≈ 9.5 µM) in the assay with Staphylococcus aureus [1]; above 100 µg/mL against Staphylococcus aureus [2]; 2 µg/mL (≈ 3.06 µM) in assay [3]; 0.5 µg/mL (≈ 0.766 µM) with Streptococcus pneumoniae [4]; above 128 µg/mL in [5]; 0.5 µg/mL (≈ 0.766 µM) with Streptococcus pneumoniae [6]. Besides, the MIC in assay [7] was above 128 µg/mL; against Staphylococcus aureus [8], 6.2 µg/mL (≈ 9.5 µM); in [9], 0.5 µg/mL (≈ 0.766 µM); in [10], above 128 µg/mL.

Consider `CC[C@H]1OC(=O)[C@H](C)C(=O)[C@H](C)[C@@H](O[C@@H]2O[C@H](C)C[C@H](N(C)C)[C@H]2O)[C@](C)(OC/C=C/c2ccccc2)C[C@@H](C)C(=O)[C@H](C)[C@@H](O)[C@]1(C)O`, for which the MIC is 1.56 µg/mL (≈ 2.26 µM) with Staphylococcus aureus [1]; above 100 µg/mL in the assay on Staphylococcus aureus [2]; 2 µg/mL (≈ 2.9 µM) in [3]; 2 µg/mL (≈ 2.9 µM) in the assay with Streptococcus pneumoniae [4]; 64 µg/mL (≈ 92.8 µM) in assay [5]; 1 µg/mL (≈ 1.45 µM) against Streptococcus pneumoniae [6]. Besides, the MIC in assay [7] is 64 µg/mL (≈ 92.8 µM); with Staphylococcus aureus [8], 1.56 µg/mL (≈ 2.26 µM); in assay [9], 0.25 µg/mL (≈ 0.362 µM); in assay [10], 128 µg/mL (≈ 186 µM).

Regarding `CC[C@H]1OC(=O)[C@H](C)C(=O)[C@H](C)[C@@H](O[C@@H]2O[C@H](C)C[C@H](N(C)C)[C@H]2O)[C@](C)(OC/C=C/c2cnc3ncccc3c2)C[C@@H](C)C(=O)[C@H](C)[C@H]2NC(=O)O[C@@]21C`, the MIC was 0.05 µg/mL (≈ 0.0652 µM) against Staphylococcus aureus [1]; above 100 µg/mL in the assay on Staphylococcus aureus [2]; 2 µg/mL (≈ 2.61 µM) in [3]; 2 µg/mL (≈ 2.61 µM) against Streptococcus pneumoniae [4]; 0.5 µg/mL (≈ 0.652 µM) in assay [5]; 0.03 µg/mL (≈ 0.0391 µM) with Streptococcus pneumoniae [6]. The MIC in assay [7] stood at 0.5 µg/mL (≈ 0.652 µM); in the assay with Staphylococcus aureus [8] it was 0.05 µg/mL (≈ 0.0652 µM); in assay [9], 0.03 µg/mL (≈ 0.0391 µM); in assay [10], 2 µg/mL (≈ 2.61 µM).
